{"source": "ChEMBL document CHEMBL1127293", "about": "“Mobilization of iron by chiral and achiral anionic 3-hydroxypyrid-4-ones” (1994)"}
{"test_system": "Rattus norvegicus", "test": "Biliary excretion of iron was measured after giving intravenous dose of 0.2 mmol/kg during treatment period in rat", "format": "functional", "in_short": "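Female Sprague-Dawley rats, previously untreated, served as their own controls. Biliary iron collected 0.5 h for control, then 2 h after tail-vein injection (warm-water tail passage beforehand) under anesthesia; animals recovered between periods and were kept in metabolic cages with free tap water. Iron measured by atomic absorption at 248.3 nm; rate as μg Fe/h.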", "units": {"biliary iron excretion": "µg/h"}}
{"smiles": "Cc1c(O)c(=O)ccn1[C@@H](C)C(=O)O", "Treatment period": 6240}
{"smiles": "Cc1c(O)c(=O)ccn1C", "note": "[DEFERIPRONE]", "biliary iron excretion": 4810}
{"smiles": "Cc1c(O)c(=O)ccn1-c1ccc(C(=O)O)cc1", "biliary iron excretion": 9390}
{"smiles": "CSCCC(C(=O)O)n1ccc(=O)c(O)c1C", "note": "(stereo not given)", "biliary iron excretion": 12700}
{"smiles": "Cc1c(O)c(=O)ccn1C(CCC(=O)O)C(=O)O", "note": "(stereo not given)", "biliary iron excretion": 1150}
{"smiles": "Cc1c(O)c(=O)ccn1[C@H](C)C(=O)O", "Treatment period": 4580}
{"smiles": "Cc1c(O)c(=O)ccn1C(CC(C)C)C(=O)O", "note": "(stereo not given)", "biliary iron excretion": 11600}
{"smiles": "Cc1c(O)c(=O)ccn1C(CO)C(=O)O", "note": "(stereo not given)", "biliary iron excretion": 4180}
{"smiles": "Cc1c(O)c(=O)ccn1Cc1ccc(C(=O)O)cc1", "biliary iron excretion": 13700}
{"smiles": "Cc1c(O)c(=O)ccn1C(Cc1ccccc1)C(=O)O", "note": "(stereo not given)", "biliary iron excretion": 8300}
{"test_system": "Rattus norvegicus", "test": "Urinary iron excretion was measured after giving oral dose of 1 mmol/kg during treatment period in rat", "format": "functional, Urine", "in_short": "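Female Sprague-Dawley rats as own controls; under ether anesthesia at about 6 p.m., gavage of 1 mL Millipore water (control period) or chelator solution, 1 mL per 200 g rat. Urine collected 15 h overnight in metabolic cages separating feces, tap water ad libitum. Iron by atomic absorption at 248.3 nm; significance p ≤ 0.05.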", "units": {"urinary iron excretion": "µg/15 h"}}
{"smiles": "Cc1c(O)c(=O)ccn1[C@@H](C)C(=O)O", "Treatment period": 3840}
{"smiles": "Cc1c(O)c(=O)ccn1C", "note": "[DEFERIPRONE]", "urinary iron excretion": 17300}
{"smiles": "Cc1c(O)c(=O)ccn1-c1ccc(C(=O)O)cc1", "urinary iron excretion": 1110}
{"smiles": "CSCCC(C(=O)O)n1ccc(=O)c(O)c1C", "note": "(stereo not given)", "urinary iron excretion": 1740}
{"smiles": "Cc1c(O)c(=O)ccn1C(CCC(=O)O)C(=O)O", "note": "(stereo not given)", "urinary iron excretion": 170}
{"smiles": "Cc1c(O)c(=O)ccn1[C@H](C)C(=O)O", "Treatment period": 4010}
{"smiles": "Cc1c(O)c(=O)ccn1C(CC(C)C)C(=O)O", "note": "(stereo not given)", "urinary iron excretion": 8550}
{"smiles": "Cc1c(O)c(=O)ccn1C(CO)C(=O)O", "note": "(stereo not given)", "urinary iron excretion": 1790}
{"smiles": "Cc1c(O)c(=O)ccn1Cc1ccc(C(=O)O)cc1", "urinary iron excretion": 1550}
{"smiles": "Cc1c(O)c(=O)ccn1C(Cc1ccccc1)C(=O)O", "note": "(stereo not given)", "urinary iron excretion": 1280}
